OX1R antag-1: antagonists of human orexin 1 receptor (OX1R). O43613. OX1R-expressing cells, FRET antagonist read-out. inhibition, % at 6.6 µM. hit rate 1.8% among 330,000; in the data active = inhibition mostly above about 38%, no sharp cut-off; inactive = mostly below about 40%;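 also: 0% = agonist challenge alone and 100% = reference antagonist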
OX1R antag-2: antagonists of human orexin 1 receptor. hit rate 0.43% among 330,000. inhibition, % at 5 µM. O43613. CHO/OX1R cells, Fluo-8 calcium fluorescence, orexin A;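 active = inhibition above its plate's threshold, mean inhibition of all tested compounds on the plate plus 3 SD, cut at about 37% in these data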;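 also: 0% = orexin A challenge wells and 100% = SB-334867-A antagonist wells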
GPR7 antag: blocks human GPR7 receptor signaling; P48145; GPR7-expressing cells, fluorescence antagonist assay; inhibition, % at 4.4 µM; hit rate 1.1% among 290,000; in the data active = inhibition above about 16%, passing the limit was not always enough;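 also: cells stimulated with the agonist NPW; 0% = agonist with vehicle and 100% = vehicle without agonist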
Target sequence (P48145 whole entry, looked up): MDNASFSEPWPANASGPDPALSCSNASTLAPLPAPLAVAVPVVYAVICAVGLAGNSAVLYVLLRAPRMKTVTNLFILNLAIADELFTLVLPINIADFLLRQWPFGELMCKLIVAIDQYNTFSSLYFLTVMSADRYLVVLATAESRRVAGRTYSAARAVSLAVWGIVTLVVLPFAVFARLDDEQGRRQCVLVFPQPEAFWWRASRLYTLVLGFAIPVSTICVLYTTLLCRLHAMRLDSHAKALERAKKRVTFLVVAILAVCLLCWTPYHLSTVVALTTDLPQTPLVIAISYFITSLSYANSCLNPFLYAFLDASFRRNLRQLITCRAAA
TRPML3 agonist: human mucolipin-3 channel agonism. Q8TDD5. HEK293 TRPML3-YFP, Fluo-8 calcium fluorescence; 100% = the carbachol control signal. activation, % at 3 µM. hit rate 0.29% among 220,000. AID 1448;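 active = activation above its plate's cutoff, the mean activation of the plate's test wells plus 3 SD, cut at about 12% in these data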;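 also: 0% = DMSO only wells and 100% = carbachol wells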
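Test system: HEK293 cells stably carrying human TRPML3-YFP; Doses: single dose, 3 µM final nominal compound, 0.3% DMSO final; Schedule: dye loading 1 h 37 °C then 30 min ambient, 125 s read; Technique: Fluo-8 calcium fluorescence; Benchmarks: high control carbachol 87 µM, low control DMSO.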
zfTRPN1 agonist: zebrafish TRPN1 (NompC) channel agonism. HEK293 zebrafish TRPN1-YFP, Fluo-8 calcium fluorescence; 100% = response to 87 µM carbachol. activation, % at 3 µM. hit rate 0.18% among 220,000;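 active = activation above its plate's cutoff, the mean activation of test wells on that plate plus 3 SD, cut at about 19% in these data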;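 also: 0% = DMSO alone and 100% = 87 µM carbachol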
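Control set: carbachol 87 µM as high control, DMSO as low control; system: HEK293 stable line with zebrafish TRPN1-YFP; read-out: % activation versus carbachol response; detection: intracellular calcium fluorescence with Fluo-8; doses: single test compound dose, 3 µM nominal, 0.3% DMSO; schedule: dye 1 h 37 °C plus 30 min RT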
CHO parental Ca: counter-screen: ATP calcium response change in parental CHO cells; parental CHO-K1, ATP-induced calcium, Fluo-8 fluorescence; inhibition, % at 5.6 µM; hit rate 0.63% among 330,000; AID 463079;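 active = inhibition above that plate's mean sample inhibition plus 3 SD, cut at about 26% in these data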;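 also: 0% = ATP-challenged DMSO wells and 100% = DMSO wells without ATP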
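material = parental CHO cells | also added = ATP as calcium-mobilizing challenge | dosing = single point at 5.6 µM | detection = intracellular calcium via Fluo-8 no-wash fluorescent dye | read-out = % inhibition | benchmarks = low control ATP plus DMSO, high control DMSO only | repeats = one well per compound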
GPR7 antag cf: confirmation of human GPR7 antagonists. shares compounds with GPR7 antag. GPR7-expressing cells, calcium fluorescence antagonist mode. inhibition, % at 4.4 µM. hit rate 52% among 2,400. AID 1952; in the data active = inhibition above about 24%;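 also: stimulated with the GPR7 agonist NPW; 0% = agonist plus vehicle and 100% = vehicle alone without agonist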
MCHR1 antag: MCHR1 (human) antagonism in GPR7 counter-screen; shares compounds with GPR7 antag; MCHR1-expressing cells, fluorescence antagonist assay; inhibition, % at 4.4 µM; hit rate 62% among 2,400; in the data active = inhibition above about 22%;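 also: 0% = vehicle with agonist and 100% = vehicle without agonist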
An asterisk follows results filed as active; / = no result shown. Only some compounds are listed: those with a hit (about 3.2% of all), similar ones and a draw of the others.

SMILES | OX1R antag-1 | OX1R antag-2 | GPR7 antag | TRPML3 agonist | zfTRPN1 agonist | CHO parental Ca | GPR7 antag cf | MCHR1 antag
OCCC1CN(Cc2cccn2-c2cccnc2)CCN1C1CCCCC1 (stereo unspecified) | 2 | -17 | -14 | 0 | 0 | -2 | / | /
O=C(c1ccc2c(c1)OCO2)N(CC1CCCO1)C1(C(=O)NC2CCCCC2)CCCCC1 (stereo unspecified) | 17 | -25 | 34* | 0 | -2 | -21 | 29* | 30*
O=C(Oc1cccc(NC(=O)c2ccccc2Cl)c1)c1ccc([N+](=O)[O-])cc1 | 36 | -11 | 35* | 1 | 0 | 3 | 43* | 56*
O=C(COC(=O)C1CC2C=CC1C2)NCCc1ccccc1 (stereo unspecified) | 16 | 2 | 25* | 0 | 0 | 10 | 12 | 1
CCNC(=S)Nc1cc(-c2ccc(Cl)cc2)[nH]n1 | 13 | -13 | -5 | 0 | 1 | -2 | / | /
O=C(CCC(F)(F)F)N1CCCC(N2CCN(c3cccc(Cl)c3)CC2)C1 (stereo unspecified) | 21 | -33 | 5 | / | / | -20 | / | /
Cc1cc(-c2ccn[nH]2)c(C)s1 | 21 | 0 | -12 | 1 | 0 | -13 | / | /
c1ccc(-n2ncc3c(NCc4ccco4)ncnc32)cc1 | 13 | -3 | 24* | 0 | 0 | 4 | 48* | 44*
O=S(=O)(/N=C(/c1ccccc1)N1CCCCCC1)c1ccccc1 | 22 | -21 | 33* | 0 | -2 | -6 | 1 | -1
CC(C)Oc1ccc(S(=O)(=O)N2CCCCC2)cc1NC(=O)C1CSC2(C)CCC(=O)N12 (stereo unspecified) | 31 | -21 | / | / | / | -23 | / | /
Cc1ccc(CNC(=O)Cn2ccc3cc(S(=O)(=O)N4CCCCCC4)ccc32)cc1 | 12 | -18 | -17 | / | / | -9 | / | /
Cc1cccc2sc(N3CCN(C(=O)c4cccs4)CC3)nc12 | 32 | -7 | / | / | / | -4 | / | /
COc1ccc(/C=N/NC(=O)c2cccc(Br)c2)cc1COc1ccccn1 | 14 | -25 | 31* | 0 | 0 | -19 | -4 | 48*
O=C(O)CC(CC(=O)N1CCN(C(=O)c2ccco2)CC1)c1ccccc1 (stereo unspecified) | 3 | 3 | -4 | / | / | 8 | / | /
O=C(Cc1ccc([N+](=O)[O-])cc1)Nc1ccc2c(c1)CCC2 | 12 | -16 | 22* | / | / | 15 | 24 | 27*
O=C(NC1CCCCC1)C(c1cccs1)N(Cc1cccs1)C(=O)c1cccs1 (stereo unspecified) | 31 | -3 | 32* | -1 | -1 | -13 | 31* | 42*
COc1cccc(C(=O)N(C)Cc2c(C)nn(C3CCS(=O)(=O)C3)c2C)c1 (stereo unspecified) | 1 | 2 | / | / | / | -5 | / | /
CC(C)CCC1(CCNC(C)c2cccs2)CCOC(C)(C)C1 (stereo unspecified) | 12 | -31 | 23* | 0 | 0 | -16 | 16 | 5
CN(c1ccccc1)S(=O)(=O)c1ccc(C(=O)NCCc2ccc(F)cc2)cc1 | 13 | -23 | 27* | / | / | -10 | 23 | 18
Cc1ccccc1C(=O)Nc1ccc2c(c1)CCCN2C(=O)c1cccs1 | 20 | -14 | 25* | / | / | -16 | 16 | 35*
O=C(NCc1ccccc1)C(=O)NCC1OCCN1S(=O)(=O)c1ccc([N+](=O)[O-])cc1 (stereo unspecified) | 25 | -12 | -5 | 1 | 0 | -9 | / | /
Cc1ccc(C)c(NC(=O)c2ccc(N(C)S(C)(=O)=O)cc2)c1 | 8 | -11 | 19 | 0 | 0 | -7 | / | /
CCOc1cc(CNC2CCCC2)cc(Cl)c1OCc1ccc(F)cc1 | 20 | 6 | 25* | 1 | 0 | 12 | 49* | 54*
COc1ccc(C(=O)c2ccc(OC)c(OC)c2)cc1OC | 5 | -23 | -6 | 0 | 0 | 0 | / | /
COc1cc(CNC(C)(C)CO)cc(Br)c1OCc1ccc(Cl)cc1Cl | 1 | 16 | 29* | 2 | 3 | 14 | 57* | 57*
SMILES | OX1R antag-1 | OX1R antag-2 | GPR7 antag | TRPML3 agonist | zfTRPN1 agonist | CHO parental Ca | GPR7 antag cf | MCHR1 antag
CC(C)CNC(=O)/C=C/c1cccs1 | 15 | 0 | 6 | 0 | -1 | -11 | / | /
CCOc1ccc(-n2c(-c3ccc(OC)cc3)c[n+]3c2CCCCC3)cc1 | 4 | -5 | 36* | 0 | -1 | 4 | 55* | 49*
O=C(Cc1ccc(NC2=NC3CS(=O)(=O)CC3S2)cc1)NCc1ccc(Cl)cc1 (stereo unspecified) | 7 | -17 | 2 | / | / | -1 | / | /
CC1CCN(CCCNC(=O)CN2C(=O)CSc3ccc(S(=O)(=O)N4CCC(C)CC4)cc32)CC1 | 12 | -24 | 26* | / | / | -24 | -5 | -9
O=C(NCC1CCCO1)C1CCCN(S(=O)(=O)c2cccc(C(F)(F)F)c2)C1 (stereo unspecified) | 7 | -19 | 24* | / | / | -6 | -6 | 0
CCC(C)Sc1nc2c(c(=O)[nH]1)C(c1cccs1)C1=C(CCCC1=O)N2 (stereo unspecified) | 18 | -26 | 32* | -1 | -3 | -3 | 25* | 30*
COCCNC(=O)Cn1cc(C(=S)N2CCCCC2)c2ccccc21 | 15 | -21 | 24* | 0 | -3 | -13 | -6 | 3
C#CCOCCOCCOCCNc1nc(N2CCN(C(=O)[C@H](Cc3ccc(O)cc3)n3cc([C@@H](N)CC(C)C)nn3)CC2)nc(N2CCN(C(=O)[C@H](Cc3ccc(O)cc3)n3cc([C@@H](N)CC(C)C)nn3)CC2)n1 | 18 | -8 | 31* | 0 | -1 | 4 | -7 | 5
C=CC[C@@H](CC(=O)OC(C)(C)C)C(=O)OC[C@@H]1CCCN1C(=O)[C@H](CC=C)CC(=O)NCCO | 4 | -8 | / | / | / | -9 | / | /
Cc1ccc(S(=O)(=O)N(C)C)cc1NC(=O)Nc1c(-c2ccccc2)noc1C | 9 | -24 | -7 | 0 | -1 | -21 | / | /
C=CCn1cc(CN2CCC(C(=O)Nc3cccc(-c4cccc(Cl)c4)c3)CC2)c(C)n1 | 5 | 13 | 41* | / | / | 3 | 41* | 58*
CC(C)(C)C(=O)Nc1ccccc1N1CCN(c2ccc(F)cc2)CC1 | 2 | -31 | -2 | / | / | -9 | / | /
CN(c1ccccc1)P(=O)(N(C)c1ccccc1)N(C)c1ccccc1 | 28 | 22 | 28* | -1 | -1 | 1 | 34* | 37*
CSc1ccccc1OCc1cc(C(=O)N2CCc3[nH]cnc3C2c2ccccn2)no1 (stereo unspecified) | -21 | -21 | -10 | / | / | -15 | / | /
CCCSc1ccc2nc(NC(=O)OC)[nH]c2c1 | 12 | -5 | 29* | 0 | -2 | -5 | 40* | 28*

Screening data: PubChem BioAssay, The Scripps Research Institute Molecular Screening Center
